Format in all cases: functional, cell-based
In one experiment the test system is DU-145. In words: Cytotoxicity against human DU145 cells after 24 hrs by MTT assay. Particulars: DU-145, 24 h. A digest of the protocol:
(§1)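 Cells seeded 24 h before treatment, then exposed continuously to a range of compound concentrations (dissolved in DMSO) for 24 h. MTT (5 mg/mL in PBS) added, 4 h at 37 °C, 5% CO2; absorbance read at 570 nm. IC50 (50% growth inhibition) derived from plotted data, untreated cells as 100%; at least three experiments. Taxol and adriamycin as positive controls.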
A general note: Formazan colour is commonly taken as a measure of viable cells.

Another experiment deals with A549. The experiment in a line: Cytotoxicity against human A549 cells after 24 hrs by MTT assay. Particulars: A549, 24 h. A digest of the protocol: as §1
The nature of experiment [1]: Cytotoxicity against human PC3 cells after 24 hrs by MTT assay. Particulars: PC-3, 24 h. In short, it runs like this: as §1
The nature of experiment [2]: Cytotoxicity against human NCI-H1688 cells after 24 hrs by MTT assay. Particulars: NCI-H1688, 24 h. In short, it runs like this: as §1

The structures appear in SMILES notation. Counter-ions that a name gives are not always drawn.

Here are results for three molecules from ChEMBL document CHEMBL3352693, “Notolutesins A-J, dolabrane-type diterpenoids from the Chinese liverwort Notoscyphus lutescens” (J Nat Prod, 2014).

Broadly, the IC50 is the concentration at which inhibition is half-maximal. The low end stands for greater potency in that assay, the high end for weaker potency in that assay. As to `C=C[C@@]1(C)CC[C@@]2(C)[C@@H](CC[C@]34COC(=O)C3=C[C@@H](O)C[C@@H]42)C1`, the IC50 is greater than 10 µM in the experiment with DU-145, greater than 10 µM in the experiment on A549, 6.2 µM in experiment [1] and greater than 10 µM in experiment [2].

Regarding `COc1cccc2c1C(=O)c1c(O)c3c(c(O)c1C2=O)C[C@@](O)(C(=O)CO)C[C@@H]3O[C@H]1C[C@H](N)[C@H](O)[C@H](C)O1` [DOXORUBICIN HYDROCHLORIDE], the half-maximal inhibitory concentration (IC50) in the experiment on DU-145 was found to be 21.4 µM; in the experiment on A549, 23.7 µM; in experiment [1], 11.7 µM; in experiment [2] it was 4.22 µM.

For the molecule `CC(=O)O[C@H]1C(=O)[C@@]2(C)[C@H]([C@H](OC(=O)c3ccccc3)[C@]3(O)C[C@H](OC(=O)[C@H](O)[C@@H](NC(=O)c4ccccc4)c4ccccc4)C(C)=C1C3(C)C)[C@]1(OC(C)=O)CO[C@@H]1C[C@@H]2O` [PACLITAXEL], the values for the half-maximal inhibitory concentration (IC50) (with DU-145; in experiment [1]; in experiment [2]) were 1.79 µM, 0.94 µM and 0.85 µM, respectively.
